NR2E3 ag-1: NR2E3 agonists in two-hybrid cells, primary screen, cell-based, luminescence, CHO-S, Gal4-NCOR/VP16-NR2E3; 0.35% of 360,000 active; luciferase; inhibition of corepressor binding, % at 3.98 µM; Photoreceptor-specific nuclear receptor (Homo sapiens), Q9Y5X4;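 active = inhibition above the mean of all tested compounds plus 3 SD, cut at about 70% in these data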;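 note: higher means lower luciferase signal from less NR2E3 corepressor binding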
NR2E3 ag-2: inhibitors of NR2E3-RetCOR corepressor binding, primary screen, NR2E3 agonist project, biochemical, TR-FRET, GST-NR2E3, biotin-RetCOR; Photoreceptor-specific nuclear receptor (Homo sapiens), Q9Y5X4; 1536-well; inhibition of corepressor binding, % at 4.78 µM; 0.12% of 320,000 active; AID 2300, 2010;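 active = percent inhibition above the cutoff of mean plus 3 SD of all tested compounds, set per screening campaign, cut at about 20% in these data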
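Test system – NR2E3–RetCOR corepressor complex · Quantity – NR2E3 fusion 1.35 nM · Buffer or medium – Tris pH 7.5 · Incubation – Compound–protein incubation for 5 h at 4 °C · Technique – TR-FRET, Eu(K)-anti-GST donor, streptavidin-D2 acceptor, ex 340, em 617/671 nm · Evaluation – percent inhibition of 671/617 nm emission ratio versus biotin and DMSO controls · Plate – 1536-well format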
PG9 binder: binders of HIV-1 gp120 antibody PG9, primary screen, biochemical, TR-FRET. 0.43% of 360,000 active. inhibition, % at 6.7 µM. TR-FRET gp120-PG9 antibody binding. AID 624416, 2012. HIV-1 gp120 / PG9 antibody interaction; in the data active = inhibition above about 8.5%
Rev-erbA mod: modulators of Rev-erb alpha DNA binding, primary screen, biochemical, FITC-DNA, fluorescence polarization, uHTS; Nuclear receptor subfamily 1 group D member 1 (Homo sapiens), P20393; Rev-erbα–FITC-DNA binding, 90 min; activity, % at 10 µM; 0.79% of 370,000 active;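 active = activity above about 14%, limit read from the data; passing the limit was not always enough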
Target sequence (P20393 whole entry, looked up): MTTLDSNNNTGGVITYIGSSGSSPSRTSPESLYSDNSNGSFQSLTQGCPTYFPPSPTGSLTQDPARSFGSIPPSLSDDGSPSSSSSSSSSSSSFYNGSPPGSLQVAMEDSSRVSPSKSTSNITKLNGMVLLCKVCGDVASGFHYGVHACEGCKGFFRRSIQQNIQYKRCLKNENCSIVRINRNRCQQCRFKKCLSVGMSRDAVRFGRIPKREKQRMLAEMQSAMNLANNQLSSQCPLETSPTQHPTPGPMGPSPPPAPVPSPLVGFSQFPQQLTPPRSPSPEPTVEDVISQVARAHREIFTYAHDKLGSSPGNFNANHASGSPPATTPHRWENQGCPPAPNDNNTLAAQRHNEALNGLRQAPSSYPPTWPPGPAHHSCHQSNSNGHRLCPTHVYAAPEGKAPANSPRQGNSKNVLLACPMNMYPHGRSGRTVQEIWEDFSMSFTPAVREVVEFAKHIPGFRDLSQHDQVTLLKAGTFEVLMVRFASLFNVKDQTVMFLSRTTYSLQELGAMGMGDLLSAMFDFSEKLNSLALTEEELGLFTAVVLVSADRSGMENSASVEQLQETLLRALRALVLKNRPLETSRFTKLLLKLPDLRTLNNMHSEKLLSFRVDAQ
NR2E3 ag conf: NR2E3 agonist confirmation in cells, cell-based, luminescence, CHO-S two-hybrid. CHO-S mammalian two-hybrid NR2E3-NCOR, luciferase luminescence. inhibition, % at 3.98 µM. shares compounds with NR2E3 ag-1. AID 624378, 2012. 51% of 2,300 active;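 active = average inhibition above a cutoff equal to the mean inhibition of all tested compounds plus one SD, cut at about 70% in these data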
VP16 counter: GAL4-VP16 reporter modulators, confirmation, counter-screen for NR2E3 agonist project, cell-based, luminescence, CHO-S, high throughput. 29% of 2,300 active. inhibition, % at 3.98 µM. shares compounds with NR2E3 ag-1. CHO-S GAL4-VP16 luciferase reporter;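 active = mean inhibition above a cutoff equal to the average over all tested compounds plus one standard deviation, cut at about 70% in these data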;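 note: luciferase from a UAS reporter driven by GAL4-VP16 transactivation; higher means less reporter light so more repression of VP16 activity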
Numbers stand for hits; i = inactive; nt = no result given. A selection: hits, their analogues and other compounds. The true share with any hit is near 1.5%.

SMILES	NR2E3 ag-1	NR2E3 ag-2	PG9 binder	Rev-erbA mod	NR2E3 ag conf	VP16 counter
COc1ccc(CNC(=O)c2c(C)oc3c2C(=O)c2ccccc2C3=O)cc1	i	i	i	i	98	i
FC(F)(F)c1nc(N2CCCC2)ncc1-c1nnnn1-c1ccccc1	i	i	i	i	75	i
O=C(O)c1cccc(-n2c(/C=C/c3ccccc3)nc3ccccc3c2=O)c1	i	i	i	i	nt	nt
C[C@H](O)[C@@H]1CN2CCc3c([nH]c4c(-c5ccc6c(c5)OCO6)cccc34)[C@@H]2C[C@@H]1N(C)C(=O)Nc1ccccc1	nt	nt	nt	i	nt	nt
COC(=O)[C@]12C[C@H](CC(=O)NCc3cccc(C(F)(F)F)c3)C(=O)N(Cc3ccccc3)C1=C[C@H](C(C)(C)C)O[C@@H]2C	nt	nt	i	i	nt	nt
CCN1CCN(Cc2ccc(NC(=O)c3ccc(C)c(NC(=O)c4ccno4)c3)cc2C(F)(F)F)CC1	i	i	i	i	i	i
Cc1nc(N2CCN(c3ccccn3)CC2)c2c(C)c(C(=O)Nc3ccc(Cl)cc3)sc2n1	i	i	i	i	nt	nt
C#CCCCN([C@@H](CC(C)C)C(=O)OC)S(=O)(=O)c1ccc(F)cc1Br	nt	nt	nt	i	nt	nt
Cc1ccc(NC2=C/C(=N/S(=O)(=O)c3cccs3)c3ccccc3C2=O)cc1	i	i	i	i	nt	nt
O=C(c1cc(COc2cccc3cnccc23)on1)N1CCCC(CCCO)C1 (stereo not given)	110	i	i	i	99	93
O=C(C=P(c1ccccc1)(c1ccccc1)c1ccccc1)c1ccccc1-c1ccccc1C(=O)C=P(c1ccccc1)(c1ccccc1)c1ccccc1	98	nt	i	i	100	87
CC(=O)c1c(C)[nH]c(C(=O)C(C)Sc2nnc(NC3CC3)s2)c1C (stereo not given)	i	i	i	i	i	i
CCCOc1ccc(C2NC(=O)NC2=O)cc1 (stereo not given)	i	i	i	i	nt	nt
Cc1ccc(S(=O)(=O)c2ccc([N+](=O)[O-])o2)cc1	i	nt	i	i	92	i
Cc1ccc(C)c(NC(=O)CN(C)C(=O)c2cccc(S(=O)(=O)N3CCN(Cc4ccccc4)CC3)c2)c1	i	i	i	i	i	i
CCCCCC[C@H](CN(CCCC)S(C)(=O)=O)c1ccccc1	nt	nt	nt	i	nt	nt
NS(=O)(=O)c1ccc(CCNC(=O)c2ccc(Cl)s2)cc1	i	i	i	i	nt	nt
COc1ccccc1CNS(=O)(=O)c1ccc(-c2cnc(C3CC3)o2)cc1	i	i	i	i	i	i
COc1ccc(CN2CCNC(=O)C2CC(=O)NCc2cn3ccc(C)cc3n2)c(OC)c1 (stereo not given)	i	i	i	i	nt	nt
COc1ccc(NC(=O)/C(Cl)=C(/Cl)S(=O)Cc2ccc(Cl)cc2)cn1 (stereo not given)	87	nt	i	i	99	i
O=C1c2cc([N+](=O)[O-])ccc2-c2cc(Br)c(N=C(NO)C(F)(F)F)cc21	101	nt	i	i	97	i
C=CCSc1nc2ccccc2n1C(=O)/C=C/c1cc(OC)c(OC)c(OC)c1	i	i	i	i	i	i
O=C(NCc1cccnc1)/C(=C\c1ccc(-c2ccc(Cl)c(Cl)c2)o1)S(=O)(=O)c1ccccc1	91.6	i	i	i	98.9	i
Cc1nc(NCc2ccco2)c2c(C)c(C)sc2n1	97	i	i	i	95	i
O=c1c(Sc2ccccc2)c(C(F)(F)F)[nH]n1-c1ccccc1	i	i	i	i	97	74
COc1ccc(NC(=O)/C(Cl)=C(/Cl)S(=O)(=O)Cc2ccccc2)cn1	83	nt	i	i	98	i
CC1(C)S[C@@H]2[C@@H](N3C(=O)[C@@H](c4ccccc4)NC3(C)C)C(=O)N2[C@H]1C(=O)O	nt	nt	nt	i	nt	nt
